Compound activity as filed in PubChem.
HUVEC inhibit: human endothelial cell proliferation inhibition; HUVEC proliferation, CellTiter-Glo luminescence, 72 h; hits give low values; viability, % at 10 µM (by protocol); 86,000 compounds, 1.1% hits; AID 648;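 active = viability at or below 30%; inactive = viability above 30%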;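 note: 100% = median luminescence of DMSO-only cell control wells on each plate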
Fibroblast inh: blocks proliferation of human lung fibroblasts. LL 47 human lung fibroblast viability, ATP luminescence; hits give low values. viability, % at 10 µM. 85,000 compounds, 1.1% hits;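 active = viability at or below 50% in the single dose screen; inactive = viability above 50%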;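 note: compound exposure lasted 72 h before the ATP readout; 100% = median luminescence of untreated cell-only wells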
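Test system: LL 47 human lung fibroblasts / Incubation: 72 h compound exposure at 37 °C after overnight plating / Technique: luminescent ATP detection, CellTiter-Glo / Compound dosing: 0.1% DMSO in all compound wells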
HCT116 bCat-KO: beta-catenin-lacking colon tumor cell growth suppression. HCT116 beta-catenin knockout viability, CellTiter-Glo, 60 h; hits give low values. viability, % at 10 µM. 140,000 compounds, 1.5% hits;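 active = viability at or under a set limit, the compound median less 4 SD, cut at about 6% in these data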;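 note: 0% = Hyamine 1622 control at 20 µM and 100% = untreated cell control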
HCT116 PTEN-null: PTEN-deleted cell growth suppression; 140,000 compounds, 1.2% hits; viability, % at 10 µM; HCT116 PTEN-null viability, CellTiter-Glo, 60 h; hits give low values; AID 827;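 active = viability at or below a set limit, 4 SD under the median of all tested compounds, cut at about 3.7% in these data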;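 note: PTEN knockout HCT116 line with beta catenin targeted HCT116 as companion control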
H69AR inhibit: growth inhibitors of human H69AR lung tumor cells; H69AR lung tumor viability, ATP luminescence, 72 h; hits give low values; viability, % at 10 µM; 85,000 compounds, 6% hits; AID 598;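 active = viability at or below 40%; inactive = viability above 40%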;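 note: multidrug resistant small cell line overexpressing MRP-1 efflux transporter; 100% = mean luminescence of untreated control wells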
Pyk2 oligo antag: antagonists of human Pyk2 oligomerization | Q293 cells, Pyk2 FERM NanoBiT luminescence; hits give low values | z-score (the deposit names both 25 µM and 10 µM) | AID 1347419 | 99,000 compounds, 0.83% hits | Q14289;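 active = Z-score of -3 or lower, scaled per plate to the spread of control and sample wells; inactive = z-score above -3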;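 note: negative z-score means lost luminescence so less FERM oligomerization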
Target sequence (Q14289 whole entry, looked up): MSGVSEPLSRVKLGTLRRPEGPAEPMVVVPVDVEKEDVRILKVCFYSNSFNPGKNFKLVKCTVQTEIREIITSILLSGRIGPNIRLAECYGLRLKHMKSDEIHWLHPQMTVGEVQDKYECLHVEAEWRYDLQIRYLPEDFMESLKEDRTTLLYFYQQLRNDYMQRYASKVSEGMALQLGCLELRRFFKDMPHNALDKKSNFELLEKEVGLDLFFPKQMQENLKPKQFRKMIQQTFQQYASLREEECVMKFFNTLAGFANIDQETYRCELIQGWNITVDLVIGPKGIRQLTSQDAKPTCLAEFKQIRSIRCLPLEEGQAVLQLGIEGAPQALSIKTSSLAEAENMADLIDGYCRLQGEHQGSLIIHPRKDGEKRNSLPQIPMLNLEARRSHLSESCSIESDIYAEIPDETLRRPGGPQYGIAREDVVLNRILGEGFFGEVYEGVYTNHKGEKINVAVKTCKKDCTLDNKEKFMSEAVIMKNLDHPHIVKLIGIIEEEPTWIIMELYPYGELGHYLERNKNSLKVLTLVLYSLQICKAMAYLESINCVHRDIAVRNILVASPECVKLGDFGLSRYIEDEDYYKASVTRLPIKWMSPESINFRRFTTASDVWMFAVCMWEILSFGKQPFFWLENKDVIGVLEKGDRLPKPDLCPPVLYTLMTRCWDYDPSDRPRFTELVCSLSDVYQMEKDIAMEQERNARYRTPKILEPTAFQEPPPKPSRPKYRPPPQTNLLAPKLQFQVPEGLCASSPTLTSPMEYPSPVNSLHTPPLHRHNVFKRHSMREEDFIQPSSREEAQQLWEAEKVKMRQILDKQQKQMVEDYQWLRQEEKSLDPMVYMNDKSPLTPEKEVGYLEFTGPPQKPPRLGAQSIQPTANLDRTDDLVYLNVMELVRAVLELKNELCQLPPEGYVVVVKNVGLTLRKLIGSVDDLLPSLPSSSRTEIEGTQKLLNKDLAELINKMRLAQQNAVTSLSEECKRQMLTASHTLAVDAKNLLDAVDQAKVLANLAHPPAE
* hit, by the source's call; . = not tested or not shown. Shown is part of a subset that was picked to be rich in hits.

SMILES	HUVEC inhibit	Fibroblast inh	HCT116 bCat-KO	HCT116 PTEN-null	H69AR inhibit	Pyk2 oligo antag
CCOC(=O)c1ccccc1NC(=O)c1c(O)c2ccccc2n(CC)c1=O	110.6	101.9	69.3	72.7	40.0*	-1.36
Cc1ccc(-c2[nH]ncc2/C=N/n2c(COc3ccccc3)nc3ccccc3c2=O)cc1	.	.	1.6*	1.9*	.	.
CC#CC[N+](C)(C)CCCCCCCCCCCC	.	.	0.8*	0.6*	.	.
CCCCC(=O)Nc1ccc(Cl)cn1	109.0	103.2	97.2	91.7	106.1	0.13
CCN1C(=O)/C(=C/c2ccc(C)s2)NC1=S	96.7	101.9	83.0	98.8	4.1*	-0.22
CCN(CC)C(=O)CNC(=S)N(CCCN1CCOCC1)Cc1cccs1	.	.	86.1	94.2	.	1.19
CCOc1ccc(-c2nc(C#N)c(NC3CC3)o2)cc1	.	.	91.9	98.9	.	0.07
N#C/C(=C/c1ccc(Sc2nc3ccccc3[nH]2)o1)c1cccc(F)c1	35.4	92.4	75.0	69.3	83.9	-3.18*
COC(=O)c1cc(COc2ccc3c(c2)oc(=O)c2ccccc23)c(C)o1	24.8*	97.8	28.4	47.5	19.6*	0.59
COc1ccc(Cl)cc1NC(=O)CN1C(=O)CCS(=O)(=O)c2ccccc21	100.7	100.8	85.4	83.3	28.9*	0.24
O=C(c1cccs1)N(C(=O)c1cccs1)c1ccc(Br)cn1	79.4	90.8	72.1	77.0	26.5*	-1.82
CC1=CC(=O)c2ccccc2C1=O	.	.	43.9	41.3	.	.
CN1CCc2nc(NC(=O)c3cccc(OC(F)F)c3)sc2C1	85.7	102.5	99.1	109.2	85.1	1.73
COc1ccc(NC(=O)COC(=O)c2c3c(nc4ccccc24)CCCC3)cc1	46.5	102.0	39.4	.	65.3	-4.52*
O=S(=O)(c1ccc(Cl)cc1)c1snnc1-c1ccccc1	7.5*	6.5*	2.8*	1.8*	1.9*	-1.18
Cc1ccc(S(=O)(=O)c2cc3c(=O)n4ccccc4nc3n(CC3CCCO3)c2=N)cc1C (configuration not stated)	95.4	76.8	76.2	73.3	72.5	.
Fc1ccc(Sc2cc(Cl)c(-c3ccccc3)nn2)cc1	.	.	82.2	86.8	.	-3.49*
Cc1ccc(CNC(=O)CSc2n[nH]c(N)n2)cc1	101.7	104.6	92.7	98.8	91.1	2.5
O=C(CSc1n[nH]c(=O)n1C1CC1)Nc1cc(Cl)ccc1Oc1ccccc1	77.7	101.2	9.5	12.8	62.0	-1.72
O=C(O)c1ccc2noc(-c3ccccc3)c2c1	87.3	107.5	108.5	104.0	86.1	-1.06
Cc1ccccc1OCc1nc2ccccc2c(=O)n1/N=C/c1cn[nH]c1-c1ccccc1	.	.	33.7	30.8	.	.
O=c1cc(N2CCOCC2)cnn1-c1ccccc1	.	.	96.1	88.7	.	.
Cc1c(C(=O)Nc2nccs2)sc2nc(-c3cccs3)cc(C(F)(F)F)c12	44.5	67.9	1.8*	2.2*	36.0*	-1.26
Cc1ccc2c(c1)N(CCC(=O)NCc1cccs1)C(=O)C(C)O2 (configuration not stated)	103.6	107.1	102.2	94.2	87.4	0.43
CC(C)Cc1ccc(C(C)C(=O)OCC(=O)c2c[nH]c3ccccc23)cc1 (configuration not stated)	84.1	97.5	69.9	77.2	39.0*	-1.14
SMILES	HUVEC inhibit	Fibroblast inh	HCT116 bCat-KO	HCT116 PTEN-null	H69AR inhibit	Pyk2 oligo antag
CCOc1ccc(N2C(=O)/C(=C/c3cc(OC)c(OC)c(OC)c3)N(CC(=O)OC)C2=S)cc1	61.7	95.0	15.2	14.2	24.9*	-2.51
Cc1cc(C)n(-c2nc(NCCCO)c3c4c(sc3n2)CCCC4)n1	17.1*	78.8	12.2	12.8	4.9*	-0.6
CCN1CCN(C(=O)C2CCN(Cc3nc(-c4ccc(Cl)cc4)oc3C)CC2)CC1	81.8	87.5	.	.	106.3	.
Nc1nc(SCC(=O)NCCC(c2ccccc2)c2ccccc2)n[nH]1	94.5	108.6	92.7	100.6	91.8	.
O=C(Nc1ccccc1C(=O)OCC(=O)c1c[nH]c2ccccc12)c1ccco1	.	.	72.5	61.6	.	.
N#CCSc1nc2c(sc(=S)n2Cc2ccco2)c(=O)n1-c1ccc(F)cc1	88.0	73.8	23.5	22.2	39.9*	-1.39
Cc1ccc(CSCC(=O)N/N=C/c2sccc2C)cc1	.	.	94.2	89.5	.	2.23
Cc1ccc(OCCn2c(=O)cnc3ccccc32)cc1	40.2	57.8	14.0	14.6	19.0*	0.58
O=Cc1c[nH]c2ccc(S(=O)(=O)N3CCOCC3)cc12	.	.	100.0	95.7	.	-0.67
CC(=O)c1c(C(C)=O)c(C)n(C2CCCCC2)c1C	98.0	93.9	99.9	101.8	98.3	2.22
Cc1cc(N2C3CCC2CC(O)(c2ccc(F)cc2)C3)nc(-c2ccccc2)n1 (configuration not stated)	59.9	56.0	58.2	60.2	26.1*	-3.07*
CCCn1c(SCC(=O)NC2CCCCC2C)n[nH]c1=O (configuration not stated)	92.7	101.8	96.0	90.9	90.9	-0.76
CCCN(CCC)S(=O)(=O)c1ccc(C(=O)Nc2nnc(-c3cc(OC)cc(OC)c3)o2)cc1	31.1	51.2	15.0	10.5	16.0*	-2.62
COc1ccccc1CC(=O)Nc1ccc(-c2noc(COc3ccc(Br)cc3)n2)cc1	85.9	83.1	93.3	93.0	19.3*	1.01
NC(=O)CSc1nnc(C2CC2)n1-c1ccccc1	82.9	91.9	88.2	104.1	83.0	0.45
CC(=O)c1c(C)oc2c1C(=O)c1ccccc1C2=O	.	.	2.6*	1.9*	.	.
Cc1ccc(/C=C/C(=O)c2ccccc(=O)c2O)c(C)c1	.	.	4.2*	5.8	.	-0.28
Cc1nc(SCC(=O)Nc2ccc3c(c2)OCCO3)c2oc3ccccc3c2n1	98.3	98.1	90.4	99.5	63.5	-2.36
Cc1[nH]nc2c1C(c1ccc(-c3ccccc3C#N)o1)C(C#N)=C(N)O2 (configuration not stated)	31.4	73.7	67.6	74.8	1.6*	-0.55
Cc1cc(=O)[nH]c2ccc(Cl)cc12	24.1*	95.0	98.1	105.6	86.2	0.07
FC(F)(F)c1ccc(Cl)c(NC(=S)NC2CC2)c1	.	.	92.1	96.9	.	0.38
CCOc1ccc2c(C)nc(NC3=NC(C)(C)C=C(C)N3)nc2c1	78.7	83.1	12.4	8.9	94.2	0.3
Cc1cc2cc(CN(Cc3ccc4c(c3)OCO4)C(=O)c3ccco3)c(=O)[nH]c2cc1C	73.8	96.0	42.2	30.1	33.4*	0.08
